# Laboratory results published in ChEMBL document CHEMBL1124366, “Synthesis and biological properties of N63-carboxamides of teicoplanin antibiotics. Structure-activity relationships” (J Med Chem, 1989).
# Experiments:
# Streptococcus pneumoniae = test: In vitro minimum inhibitory concentration against Streptococcus pneumoniae UC41; assay type: functional
# [1] = test system: Ac2-L-Lys-D-Ala-D-Ala peptide; test: Association constant with Ac2-L-Lys-D-Ala-D-Ala
# Procedure, shortened: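 UV difference spectroscopy at 24 ± 2 °C in 4-cm unthermostated cells. Antibiotic was at 30 μM in 10% MeOH in sodium phosphate buffer, pH 9, and titrated with Ac2-L-Lys-D-Ala-D-Ala. ΔA was monitored at 294 nm. Ka was taken from the slope of a Scatchard plot.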
# [2] = test system: Staphylococcus haemolyticus; test: In vitro minimum inhibitory concentration against Staphylococcus hemolyticus 602 cell line; assay type: functional; settings: strain 602
# Enterococcus faecalis = test: In vitro minimum inhibitory concentration against Streptococcus faecalis ATCC 7080; assay type: functional
# Staphylococcus aureus = test: In vitro minimum inhibitory concentration against Staphylococcus aureus Tour; assay type: functional
# [3] = test system: Staphylococcus epidermidis; test: In vitro minimum inhibitory concentration against Staphylococcus epidermis ATCC 12228; assay type: functional
# Streptococcus pyogenes [4] = test: Subcutaneously administration into mice infected with Streptococcus pyogenes C 203; assay type: functional; settings: sc
# Procedure, shortened: (§1)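 Mice (five per treatment group, five groups) infected intraperitoneally with about 10⁵ cells of Strep. pyogenes C 203, about 100× the LD50. ED50 (mg/kg) was calculated from the percentage of mice surviving at each dose on day 7.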
# Streptococcus pyogenes [5] = test: In vitro minimum inhibitory concentration against Streptococcus pyogenes C 203; assay type: functional
# Streptococcus pyogenes [6] = test: In vivo effective dose given perorally to mice infected with Streptococcus pyogenes C 203; assay type: functional; settings: po; procedure, shortened: as §1
# Gram-negative bacteria = test: Minimum inhibitory concentration of compound against Gram negative bacteria
# Proteus vulgaris = test: In vitro minimum inhibitory concentration against Proteus vulgaris X 19 ATCC 881; assay type: functional
# Escherichia coli = test: In vitro minimum inhibitory concentration against Escherichia coli SKF 12140; assay type: functional
# Pseudomonas aeruginosa = test: In vitro minimum inhibitory concentration against Pseudomonas aeruginosa ATCC 10145; assay type: functional
Compound,MIC (Streptococcus pneumoniae) [µg/mL],Ka [1] [M⁻¹],MIC [2] [µg/mL],MIC (Enterococcus faecalis) [µg/mL],MIC (Staphylococcus aureus) [µg/mL],MIC [3] [µg/mL],ED50 (Streptococcus pyogenes [4]) [mg/kg],MIC (Streptococcus pyogenes [5]) [µg/mL],ED50 (Streptococcus pyogenes [6]) [mg/kg],MIC (Gram-negative bacteria) [µg/mL],MIC (Proteus vulgaris) [µg/mL],MIC (Escherichia coli) [µg/mL],MIC (Pseudomonas aeruginosa) [µg/mL]
CNCCCNC(=O)[C@H]1NC(=O)[C@H]2NC(=O)[C@H](NC(=O)[C@@H]3NC(=O)[C@H]4NC(=O)[C@@H](Cc5ccc(c(Cl)c5)Oc5cc3cc(c5O[C@@H]3O[C@@H](CO)[C@@H](O)[C@H](O)[C@@H]3NC(=O)CCCCCCC(C)C)Oc3ccc(cc3Cl)[C@H]2O[C@@H]2O[C@@H](CO)[C@@H](O)[C@H](O)[C@@H]2NC(C)=O)NC(=O)[C@H](N)c2ccc(O)c(c2)Oc2cc(O)cc4c2)c2ccc(O)c(c2)-c2c(O[C@H]3O[C@H](CO)[C@@H](O)[C@@H](O)[C@@H]3O)cc(O)cc21,0.12,66000,0.12,0.12,0.12,0.06,0.14,0.06,112,,,,
CC(=O)N[C@@H]1[C@H](O[C@@H]2c3ccc(c(Cl)c3)Oc3cc4cc(c3O)Oc3ccc(cc3Cl)C[C@H]3NC(=O)[C@H](N)c5ccc(O)c(c5)Oc5cc(O)cc(c5)[C@H](NC3=O)C(=O)N[C@H]4C(=O)N[C@H]3C(=O)N[C@@H]2C(=O)N[C@H](C(=O)NCCN2CCOCC2)c2cc(O)cc(O[C@H]4O[C@H](CO)[C@@H](O)[C@@H](O)[C@@H]4O)c2-c2cc3ccc2O)O[C@@H](CO)[C@@H](O)[C@@H]1O,0.5,,,1,0.25,0.06,1.6,0.12,,> 128,,,
CC(=O)NC1C(O[C@@H]2c3ccc(c(Cl)c3)Oc3cc4cc(c3O)Oc3ccc(cc3Cl)C[C@H]3NC(=O)[C@H](N)c5ccc(O)c(c5)Oc5cc(O)cc(c5)[C@H](NC3=O)C(=O)N[C@H]4C(=O)N[C@H]3C(=O)N[C@@H]2C(=O)N[C@H](C(=O)NCCCN(C)C)c2cc(O)cc(O)c2-c2cc3ccc2O)OC(CO)C(O)C1O (stereo partly drawn),0.25,54000,,0.25,0.12,0.06,2.2,0.12,,,> 128,64,
N[C@H]1C(=O)N[C@@H]2Cc3ccc(c(Cl)c3)Oc3cc4cc(c3O)Oc3ccc(cc3Cl)[C@@H](O)[C@@H]3NC(=O)[C@H](NC(=O)[C@@H]4NC(=O)[C@@H](NC2=O)c2cc(O)cc(c2)Oc2cc1ccc2O)c1ccc(O)c(c1)-c1c(O)cc(O)cc1[C@@H](C(=O)NC(CCC(=O)O)C(=O)O)NC3=O (stereo partly drawn),0.12,82000,,0.5,0.12,0.12,5,0.12,,,> 128,> 128,> 128
N[C@H]1C(=O)N[C@@H]2Cc3ccc(c(Cl)c3)Oc3cc4cc(c3O)Oc3ccc(cc3Cl)[C@@H](O)[C@@H]3NC(=O)[C@H](NC(=O)[C@@H]4NC(=O)[C@@H](NC2=O)c2cc(O)cc(c2)Oc2cc1ccc2O)c1ccc(O)c(c1)-c1c(O)cc(O)cc1[C@@H](C(=O)O)NC3=O [TEICOPLANIN AGLYCON],0.12,30000,0.25,0.12,0.06,0.016,0.95,0.12,,,128,64,> 128
CC(=O)NC1C(O[C@@H]2c3ccc(c(Cl)c3)Oc3cc4cc(c3O)Oc3ccc(cc3Cl)C[C@H]3NC(=O)[C@H](N)c5ccc(O)c(c5)Oc5cc(O)cc(c5)[C@H](NC3=O)C(=O)N[C@H]4C(=O)N[C@H]3C(=O)N[C@@H]2C(=O)N[C@H](C(=O)NCCN2CCOCC2)c2cc(O)cc(O)c2-c2cc3ccc2O)OC(CO)C(O)C1O (stereo partly drawn),1,34000,,0.5,0.12,0.12,,0.5,,,> 128,> 128,
NCCCNC(=O)[C@H]1NC(=O)[C@H]2NC(=O)[C@H](NC(=O)[C@@H]3NC(=O)[C@H]4NC(=O)[C@@H](Cc5ccc(c(Cl)c5)Oc5cc3cc(c5O)Oc3ccc(cc3Cl)[C@H]2O)NC(=O)[C@H](N)c2ccc(O)c(c2)Oc2cc(O)cc4c2)c2ccc(O)c(c2)-c2c(O)cc(O)cc21,0.12,26000,0.12,0.12,0.12,0.06,1.25,0.06,,,32,4,32
CNCCN(C)C(=O)[C@H]1NC(=O)[C@H]2NC(=O)[C@H](NC(=O)[C@@H]3NC(=O)[C@H]4NC(=O)[C@@H](Cc5ccc(c(Cl)c5)Oc5cc3cc(c5O)Oc3ccc(cc3Cl)[C@H]2O)NC(=O)[C@H](N)c2ccc(O)c(c2)Oc2cc(O)cc4c2)c2ccc(O)c(c2)-c2c(O)cc(O)cc21,0.12,,0.12,0.12,0.12,0.06,1.25,0.12,,,> 128,16,64
CCNCCNC(=O)[C@H]1NC(=O)[C@H]2NC(=O)[C@H](NC(=O)[C@@H]3NC(=O)[C@H]4NC(=O)[C@@H](Cc5ccc(c(Cl)c5)Oc5cc3cc(c5O)Oc3ccc(cc3Cl)[C@H]2O)NC(=O)[C@H](N)c2ccc(O)c(c2)Oc2cc(O)cc4c2)c2ccc(O)c(c2)-c2c(O)cc(O)cc21,0.12,,0.12,0.12,0.06,0.06,1.25,0.06,,,64,8,32
CN(C)CCCNC(=O)[C@H]1NC(=O)[C@H]2NC(=O)[C@H](NC(=O)[C@@H]3NC(=O)[C@H]4NC(=O)[C@@H](Cc5ccc(c(Cl)c5)Oc5cc3cc(c5O)Oc3ccc(cc3Cl)[C@H]2O)NC(=O)[C@H](N)c2ccc(O)c(c2)Oc2cc(O)cc4c2)c2ccc(O)c(c2)-c2c(O)cc(O)cc21,0.12,55000,,0.12,0.06,0.016,0.31,0.06,,,16,8,32
CCN1CCCC1CNC(=O)[C@H]1NC(=O)[C@H]2NC(=O)[C@H](NC(=O)[C@@H]3NC(=O)[C@H]4NC(=O)[C@@H](Cc5ccc(c(Cl)c5)Oc5cc3cc(c5O)Oc3ccc(cc3Cl)[C@H]2O)NC(=O)[C@H](N)c2ccc(O)c(c2)Oc2cc(O)cc4c2)c2ccc(O)c(c2)-c2c(O)cc(O)cc21 (stereo partly drawn),0.06,,0.12,0.12,0.06,0.06,1.25,0.06,,,32,4,64
CN(C)CCCCCCCNC(=O)[C@H]1NC(=O)[C@H]2NC(=O)[C@H](NC(=O)[C@@H]3NC(=O)[C@H]4NC(=O)[C@@H](Cc5ccc(c(Cl)c5)Oc5cc3cc(c5O)Oc3ccc(cc3Cl)[C@H]2O)NC(=O)[C@H](N)c2ccc(O)c(c2)Oc2cc(O)cc4c2)c2ccc(O)c(c2)-c2c(O)cc(O)cc21,0.12,50000,0.12,0.12,0.06,0.06,0.95,0.06,,,128,16,128
CC(=O)N[C@@H]1[C@H](O[C@@H]2c3ccc(c(Cl)c3)Oc3cc4cc(c3O)Oc3ccc(cc3Cl)C[C@H]3NC(=O)[C@H](N)c5ccc(O)c(c5)Oc5cc(O)cc(c5)[C@H](NC3=O)C(=O)N[C@H]4C(=O)N[C@H]3C(=O)N[C@@H]2C(=O)N[C@H](C(=O)O)c2cc(O)cc(O)c2-c2cc3ccc2O)O[C@@H](CO)[C@@H](O)[C@@H]1O,1,32000,,1,0.5,0.12,2.46,0.5,,,> 128,> 128,
CCOC(=O)CNC(=O)[C@H]1NC(=O)[C@H]2NC(=O)[C@H](NC(=O)[C@@H]3NC(=O)[C@H]4NC(=O)[C@@H](Cc5ccc(c(Cl)c5)Oc5cc3cc(c5O[C@@H]3O[C@@H](CO)[C@@H](O)[C@H](O)[C@@H]3NC(=O)CCCCCCC(C)C)Oc3ccc(cc3Cl)[C@H]2O[C@@H]2O[C@@H](CO)[C@@H](O)[C@H](O)[C@@H]2NC(C)=O)NC(=O)[C@H](N)c2ccc(O)c(c2)Oc2cc(O)cc4c2)c2ccc(O)c(c2)-c2c(O[C@H]3O[C@H](CO)[C@@H](O)[C@@H](O)[C@@H]3O)cc(O)cc21,0.06,120000,,0.12,0.25,0.12,0.1,0.06,> 300,,,,
